SENP1 inh: SENP1 (human) catalytic domain inhibition; recombinant SENP1 catalytic domain, CyPet-SUMO1-YPet FRET cleavage; inhibition, % at 10 µM; 360,000 tested, 0.21% active; AID 624204;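 active means inhibition at least 30% at 10 µM, raw YFP signal under a set limit, fluorescence ratio 0.5 to 1.5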;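 further: 0% = enzyme with DMSO and 100% = no enzyme wells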
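system = hSENP1 catalytic domain, recombinant | reagent = SFCypet-SUMO1-SFYpet substrate at 25 nM | doses = one dose per compound, 10 µM, 0.5% DMSO | incubation = enzyme reaction for 50 min at room temperature, dark | measured by = FRET, CFP and YFP emission | controls = no-enzyme low, enzyme-DMSO high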
FXN GAA850 act: increases GAA850 frataxin promoter reporter activity | HEK293 lucGAA850 FXN promoter luciferase reporter, 24 h; percent of 10 µM SAHA response | activation, % at 6 µM | 360,000 tested, 0.56% active;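 active means activation above the average of all compounds screened plus 3 SD, cutoff fixed separately per campaign, cut at about 7.5% in these data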;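 further: 0% = DMSO wells and 100% = 10 µM SAHA wells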
HDAC3 inh: human HDAC3 inhibition; O15379; recombinant HDAC3, fluorogenic peptide/trypsin coupled, fluorescence; inhibition, % at 8.3 µM; 320,000 tested, 0.15% active; AID 2718; in the data active means inhibition above about 26%, passing the limit was not always enough
CTSL1 counter: blocks F. hepatica cathepsin L1 in PFM18AAP counter-screen; 300,000 tested, 0.49% active; inhibition, % at 5.96 µM; AID 1906; recombinant F. hepatica cathepsin L1, Z-Leu-Arg-MCA fluorescence;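 active means inhibition above the mean of all tested compounds plus 3 SD, set per screening campaign, cut at about 17% in these data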;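 further: 0% = plate median of test compound wells and 100% = 1 µM Z-Phe-Ala-diazomethylketone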
AHR activator: activates the human aryl hydrocarbon receptor. activation, % at 5 µM. 320,000 tested, 2.5% active. AHR-responsive luciferase reporter cells, luminescence; in the data active means activation above about 47%;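 further: 0% = vehicle wells and 100% = reference agonist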
Target sequence (P35869 whole entry, looked up): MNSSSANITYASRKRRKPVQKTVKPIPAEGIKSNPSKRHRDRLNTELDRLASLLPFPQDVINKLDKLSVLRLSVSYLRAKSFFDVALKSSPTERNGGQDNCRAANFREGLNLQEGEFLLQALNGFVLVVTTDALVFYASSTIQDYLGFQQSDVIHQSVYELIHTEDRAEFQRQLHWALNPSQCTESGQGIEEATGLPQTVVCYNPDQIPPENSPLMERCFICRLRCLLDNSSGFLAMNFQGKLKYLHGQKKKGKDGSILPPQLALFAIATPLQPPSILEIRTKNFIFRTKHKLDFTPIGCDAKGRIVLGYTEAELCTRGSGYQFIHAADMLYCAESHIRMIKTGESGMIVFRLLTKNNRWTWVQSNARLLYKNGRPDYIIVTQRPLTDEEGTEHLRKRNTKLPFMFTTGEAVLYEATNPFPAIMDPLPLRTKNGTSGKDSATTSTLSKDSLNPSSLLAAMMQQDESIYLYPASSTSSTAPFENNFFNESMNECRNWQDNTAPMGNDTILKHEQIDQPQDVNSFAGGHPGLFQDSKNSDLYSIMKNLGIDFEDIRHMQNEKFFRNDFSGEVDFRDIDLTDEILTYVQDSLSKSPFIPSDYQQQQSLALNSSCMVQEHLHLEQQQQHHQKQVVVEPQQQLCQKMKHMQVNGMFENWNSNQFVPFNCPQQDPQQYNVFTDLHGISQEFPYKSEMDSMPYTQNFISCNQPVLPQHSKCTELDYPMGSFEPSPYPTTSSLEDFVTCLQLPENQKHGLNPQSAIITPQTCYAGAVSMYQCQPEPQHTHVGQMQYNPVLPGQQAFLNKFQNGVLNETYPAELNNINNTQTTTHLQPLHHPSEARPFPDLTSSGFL
PfM18AAP inh: blocks P. falciparum M18 aspartyl aminopeptidase; 290,000 tested, 1.2% active; inhibition, % at 7.35 µM; recombinant PfM18AAP, H-Glu-NHMec fluorogenic cleavage;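 active means inhibition above the campaign mean inhibition over all tested compounds plus 3 SD, cut at about 28% in these data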;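 further: 0% = plate median of test compound wells and 100% = 2 mM ZnCl2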
The depositor's hits bear a star; . = no result shown. Rows were chosen to be rich in hits. Some 4.2% of all compounds tested hit in one or more screens of this group.

SMILES	SENP1 inh	FXN GAA850 act	HDAC3 inh	CTSL1 counter	AHR activator	PfM18AAP inh
CCN1CCc2c(sc(NC(=O)c3ccc(C(=O)c4ccccc4)cc3)c2C(N)=O)C1	-83	1	9	5	3	-3
Nc1nn(-c2ccccc2)c(N)c1N=Nc1ccccc1F	0	1	-2	-3	64*	5
O=C(CCC1CCCN(c2ncccn2)C1)NCc1ccccc1F (stereo unspecified)	0	-1	-12	1	4	32*
Cc1ccc(S(=O)(=O)/N=C2\C=C(NS(=O)(=O)c3ccccc3)C(=O)c3ccccc32)cc1	5	5	.	.	.	.
CCOc1c(Br)cc(C(=O)Nc2cccc(S(=O)(=O)N3CCOCC3)c2)cc1OC	2	0	.	.	.	.
CCc1nc(SCC(=O)c2ccc(Cl)s2)c2oc3ccccc3c2n1	-136	1	0	2	60*	-8
CC(C)(C)NC(=O)NC(=O)COC(=O)CNC(=O)c1cccc(F)c1	1	1	-6	5	-1	-7
Cc1ccc(C)c(OCCCC(=O)O)c1	1	-1	.	17*	7	-12
COC(=O)N/N=C/c1cn(Cc2c(Cl)cccc2Cl)c2ccccc12	3	-1	11	3	64*	0
CCc1ccc2nc3nc(C)cc(C)c3c(N)c2c1	-21	-6	7	4	68*	-1
Cc1ccc(C)c(NCC(O)c2ccccc2)c1 (stereo unspecified)	4	-1	3	1	52*	5
O=C(Nc1ccc(Cl)cc1)Nc1ccccc1CC[N+](=O)[O-]	-5	1	3	0	67*	0
O=C1NC(=S)S/C1=C\c1ccc(SCc2ccco2)o1	17	-2	8	2	3	37*
COc1ccc(N/C=C(\C#N)c2ccc(OCCCF)cc2)cc1	-2	1	14	1	8	0
O=C(NCC1CC1)c1cccs1	-1	.	.	.	.	.
CC(Oc1ccc(Br)cc1)c1nc2c3ccccc3nc(=S)n2[nH]1 (stereo unspecified)	2	1	0	1	3	-2
Cc1ccc(S(=O)(=O)N2CC3(O)CN(C(=O)OC(C)C)N(C(=O)OC(C)C)CC3(OC(=O)NCc3ccccc3)C2)cc1 (stereo unspecified)	1	-5	.	.	.	.
COc1ccc(C(=O)Nc2ccc3ccccc3c2)cc1	2	-2	0	0	-8	-4
Cc1sc2nc(Cc3ccccc3)[nH]c(=O)c2c1-c1ccccc1	1	3	2	0	2	1
COc1cc2c(cc1OC)-c1c(OC)c(OC)cc3ccnc(c13)C2=O	60*	0	4	2	48*	4
CC(C)c1ccc(O)c(=O)cc1	-2	3	.	.	.	.
Cc1ccc(C(=O)N(CC(C)C)c2nc3ccccc3s2)o1	0	1	11	2	72*	2
Cc1ccc([C@H]2C(C(=O)O)=CC[C@@H](c3ccc(Cl)c(Cl)c3)N2S(=O)(=O)c2ccc(C)cc2)cc1	-2	1	.	.	0	.
NS(=O)(=O)c1ccc(NC(=S)NC(=O)C2CCCCC2)cc1	-1	3	2	4	0	9
CCCNC(=O)C1(C)CCN(C(=O)c2ccc(OC)cc2OC)C1 (stereo unspecified)	-2	1	.	.	.	.
Oc1ccc(Br)cc1-c1cc(-c2ccc(Cl)cc2)n[nH]1	2	1	-2	0	49*	-2
c1ccc(NCCc2ccccn2)cc1	-1	1	.	.	.	.
C=CCNC(=S)Nc1sc2c(c1C(N)=O)CCCC2	-3	2	9	8	58*	15
O=C(c1cccn2c(=O)c3cc(Cl)ccc3nc12)N1CCN(Cc2ccc3c(c2)OCO3)CC1	-24	4	-6	2	70*	5
Cc1ccc(/C=C(\C#N)c2nc3ccccc3[nH]2)s1	-25	6	9	2	93*	-4
